Assay results reported in ChEMBL document CHEMBL1649384, “Synthesis and antiproliferative activity of novel symmetrical alkylthio- and alkylseleno-imidocarbamates” (Eur J Med Chem, 2011).

Tests used:
[1] = system: MCF7; assay: Cytotoxicity against human MCF7 cells after 72 hrs by MTT assay; assay type: functional; conditions: MCF7, 72 h
Outline: (§1)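 Cells seeded per well: Hep-G2 1×10⁴, HT-29 4×10³, K-562 4×10³, MCF-7 1.2×10⁴, MCF-10A 7×10³, PC-3 2×10³. MCF-10A were grown in supplemented MEBM at 37 °C, 5% CO₂. Five concentrations were tested between 0.01 and 100, with 72 h exposure. Formazan was read by A590. GI₅₀ was taken relative to untreated controls, from at least three independent experiments.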

[2] = system: PC-3; assay: Cytotoxicity against human PC3 cells after 72 hrs by MTT assay; assay type: functional; conditions: PC-3, 72 h; for CC50: read-out: LC50 (the source's name); outline: as §1
[3] = system: HT-29; assay: Cytotoxicity against human HT-29 cells after 72 hrs by MTT assay; assay type: functional; conditions: HT-29, 72 h; for CC50: read-out: LC50 (the source's name); outline: as §1
[4] = system: K562; assay: Cytotoxicity against human K562 cells after 72 hrs by MTT assay; assay type: functional; conditions: K562, 72 h; for CC50: read-out: LC50 (the source's name); outline: as §1
[5] = system: HepG2; assay: Cytotoxicity against human HepG2 cells after 72 hrs by MTT assay; assay type: functional; conditions: HepG2, 72 h; for CC50: read-out: LC50 (the source's name); outline: as §1
[6] = Cytotoxicity against human MCF10A cells after 72 hrs by MTT assay; assay type: cell-based, MCF-10A; conditions: for GI50 at 72 h: MCF10A cells; for LC50 / TGI: mcf-10a, 72 h; outline: as §1

| SMILES | GI50 [1] [µM] | TGI [1] [µM] | GI50 [2] [µM] | TGI [2] [µM] | CC50 [2] [µM] | GI50 [3] [µM] | TGI [3] [µM] | CC50 [3] [µM] | GI50 [4] [µM] | TGI [4] [µM] | CC50 [4] [µM] | LC50 [1] [µM] | GI50 [5] [µM] | TGI [5] [µM] | CC50 [5] [µM] | GI50 at 72 h [6] [µM] | LC50 [6] [µM] | TGI [6] [µM] |
| --- | --- | --- | --- | --- | --- | --- | --- | --- | --- | --- | --- | --- | --- | --- | --- | --- | --- | --- |
| COc1cccc2c1C(=O)c1c(O)c3c(c(O)c1C2=O)C[C@@](O)(C(=O)CO)C[C@@H]3O[C@H]1C[C@H](N)[C@H](O)[C@H](C)O1 [DOXORUBICIN] | 0.02 | 5.01 | 0.25 | 3.16 | 19.9 | 0.2 | 25.4 | 25.4 | 0.1 | 5.01 | 19.9 |  |  |  |  |  |  |  |
| CS/C(=N\C(=O)c1ccc2c(c1)OCO2)NC(=O)c1ccc2c(c1)OCO2 | 24.6 | 59.7 | 28.7 | 54.5 | 80.4 | 46.4 | > 100 | > 100 | 68 | > 100 | > 100 | 94.8 | 61.4 | > 100 | > 100 | 1.01 | 9.05 | 5.03 |
| CS/C(=N\C(=O)c1ccno1)NC(=O)c1ccno1 | 77.8 | > 100 | 99.2 | > 100 | > 100 | > 100 | > 100 | > 100 | > 100 | > 100 | > 100 | > 100 | > 100 | > 100 | > 100 | 16.9 | > 100 | > 100 |
| O=C(/N=C(/NC(=O)c1sccc1Cl)[Se]Cc1ccccc1)c1sccc1Cl | 3.68 | 28.3 | 52.7 | > 100 | > 100 | 6.51 | > 100 | > 100 | 7.63 | 95.8 | > 100 | > 100 | 4.42 | 45.5 | > 100 | 3.68 | > 100 | 28.33 |
| C[Se]/C(=N\C(=O)c1cc2ccccc2s1)NC(=O)c1cc2ccccc2s1 | 5.07 | 32.7 | 37.2 | 65.6 | 94 | 5.62 | > 100 | > 100 | 32.4 | 61 | 89.5 | 80.6 | 9.59 | 41 | 73.3 | 0.49 | 73.21 | 34.65 |
| O=C(/N=C(/NC(=O)c1cnc2ccccc2c1)[Se]Cc1ccccc1)c1cnc2ccccc2c1 | 23.6 | > 100 | 34.8 | > 100 | > 100 | 26.1 | > 100 | > 100 | 29.3 | 72.6 | > 100 | > 100 | 8.54 | 48.9 | 90.3 | 23.6 | > 100 | > 100 |
| O=C(/N=C(/NC(=O)c1csc([N+](=O)[O-])c1)[Se]Cc1ccccc1)c1csc([N+](=O)[O-])c1 | 24.4 | 54.1 | 35.9 | 69.2 | > 100 | 9.25 | > 100 | > 100 | 23.5 | 55.8 | 88.2 | 83.8 | 34.1 | 62.8 | 91.6 | 24.4 | 83.76 | 54.1 |
| O=C(/N=C(/NC(=O)c1ccno1)[Se]Cc1ccccc1)c1ccno1 | 7.8 | > 100 | 53.1 | > 100 | > 100 | 6.82 | > 100 | > 100 | 20 | 57.3 | 94.7 | > 100 | 9.12 | 58.9 | > 100 | 7.8 | > 100 | > 100 |
| CC(=O)O[C@H]1C(=O)[C@@]2(C)[C@H]([C@H](OC(=O)c3ccccc3)[C@]3(O)C[C@H](OC(=O)[C@H](O)[C@@H](NC(=O)c4ccccc4)c4ccccc4)C(C)=C1C3(C)C)[C@]1(OC(C)=O)CO[C@@H]1C[C@@H]2O [PACLITAXEL] | 0.003 | > 100 | 0.004 | 12.6 | > 100 | 0.003 | 79.4 | 79.4 | 0.004 | 15.8 | > 100 |  |  |  |  |  |  |  |
